As a reminder, the pKd is the Kd on a negative log10 scale, so that one unit is a factor of ten.

pKd: −log10 of the molar value. Active and inactive are the calls of the source. The calls are words filed in the database; no cut-off is given here. Peptide text beside a SMILES is read from it.

The target of one assay is T1, Splicing factor 45 (Homo sapiens, UniProt Q96I25).
T1 sequence (Q96I25 whole entry): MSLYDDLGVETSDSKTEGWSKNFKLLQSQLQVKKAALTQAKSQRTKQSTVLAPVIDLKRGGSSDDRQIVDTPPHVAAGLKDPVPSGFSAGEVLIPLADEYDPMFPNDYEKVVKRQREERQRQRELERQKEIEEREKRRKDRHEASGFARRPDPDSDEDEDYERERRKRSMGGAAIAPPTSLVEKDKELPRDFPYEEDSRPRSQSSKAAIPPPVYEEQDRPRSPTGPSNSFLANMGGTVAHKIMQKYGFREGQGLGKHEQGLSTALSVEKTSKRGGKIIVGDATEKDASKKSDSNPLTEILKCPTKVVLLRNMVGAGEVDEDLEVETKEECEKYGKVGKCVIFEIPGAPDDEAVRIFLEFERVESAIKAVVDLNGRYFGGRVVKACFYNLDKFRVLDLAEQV
Nature of the assay: Binding affinity to His-Z-tagged SPF45 (unknown origin) UHM domain expressed in Escherichia coli BL21 (DE3) cells by ITC analysis. The method in brief:
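SPF45 UHM domain expressed in BL21 (DE3) as His-Ztag fusion (0.5 mM IPTG, overnight at 20 °C), then Ni-NTA, TEV cleavage of tag, ion exchange and size exclusion. ITC: 5–20 μM protein in cell titrated with 10-fold concentrated peptide, 1.5 μL injections. One-site binding fit; errors are SD of fitting errors by error propagation.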
(In general: Isothermal titration calorimetry measures the heat released or taken up as one component is titrated into another.)

Assay [1] addresses T2, Splicing factor 45 (Homo sapiens) (UniProt Q96I25).
T2 sequence (whole entry): T1 sequence (Q96I25 whole entry)
Nature of the assay: Inhibition of SPF45-mediated splicing in human HeLa nuclear extracts assessed as splicing products formation at 25 to 500 uM incubated for 20 mins before addition of IgM pre-mRNA as the splicing substrate by agarose gel electrophoresis. Also noted: scale not given: the % may be the effect or the level left. The note with it: dose 25-500 µM. The method in brief:
(§1)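 Peptide added to 25–500 μM final and held 20 min on ice before pre-mRNA. Spliced product normalized to the no-peptide control; SD from two independent experiments. Complex formation read by agarose gel electrophoresis.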

Assay [2] deals with T2, Splicing factor 45 (Homo sapiens). Put plainly: Inhibition of SPF45-mediated splicing in human HeLa nuclear extracts assessed as reduction in splicing products formation at 500 uM incubated for 20 mins before addition of IgM pre-mRNA as the splicing substrate by agarose gel electrophoresis. Put shortly: as §1
Assay [3] shares this target. Put plainly: Inhibition of SPF45-mediated splicing in human HeLa nuclear extracts assessed as reduction in complex A formation during spliceosome-assembly at 25 to 500 uM incubated for 20 mins before addition of IgM pre-mRNA as the splicing substrate by agarose gel electrophoresis. It is filed as tissue-based. To be noted: dose 25-500 µM. Put shortly: as §1
The species entered for the next assay is Homo sapiens. Put plainly: Selectivity index, ratio of Kd for U2AF65 UHM domain to Kd for His-Z-tagged SPF45 (unknown origin) UHM domain.

For `CN1CCCC[C@@H](N)C(=O)N[C@@H](CO)C(=O)N[C@@H](CCCNC(=N)N)C(=O)N[C@@H](Cc2c[nH]c3ccccc23)C(=O)N[C@@H](CC(=O)O)C(=O)N[C@@H](C(=O)N[C@@H](CCCCN)C(=O)O)CCC1=O`, on Splicing factor 45, the pKd is 5.90.

Regarding `N=C(N)NCCC[C@@H]1NC(=O)[C@H](CO)NC(=O)[C@H](N)CCCCNC(=O)CC[C@H](C(=O)N[C@@H](Cc2c[nH]c3ccccc23)C(=O)O)NC(=O)[C@H](CC(=O)O)NC(=O)[C@H](Cc2c[nH]c3ccccc23)NC1=O`, the pKd at Splicing factor 45 was 6.10.

As for `N=C(N)NCCC[C@@H]1NC(=O)[C@H](CO)NC(=O)[C@H](N)CCCCNC(=O)CC[C@H](C(=O)N[C@@H](CCCCN)C(=O)O)NC(=O)[C@H](CC(=O)O)NC(=O)[C@H](Cc2c[nH]c3ccccc23)NC1=O`, the Activity in assay [1] amounted to 29%. Also, the inhibition entry in assay [2] and in assay [3] was “Active” throughout. In addition, in the assay listed under Homo sapiens, the Ratio is 270. Also, the pKd at Splicing factor 45 was 6.74.

Compound `N=C(N)NCCC[C@@H]1NC(=O)[C@H](CO)NC(=O)[C@H](N)CCCCNC(=O)CC[C@H](C(=O)NC(CCCCN=C(N)N)C(=O)O)NC(=O)[C@H](CC(=O)O)NC(=O)[C@H](Cc2c[nH]c3ccccc23)NC1=O` (some centres undefined) had a pKd at Splicing factor 45 of 6.12.

The compound `N=C(N)NCCC[C@@H]1NC(=O)[C@H](CO)NC(=O)[C@H](N)CCCCNC(=O)CC[C@H](C(=O)O)NC(=O)[C@H](CC(=O)O)NC(=O)[C@H](Cc2c[nH]c3ccccc23)NC1=O` showed a pKd at Splicing factor 45 of 5.85.

Take `N=C(N)NCCC[C@H](NC(=O)[C@H](CO)NC(=O)[C@@H](N)CCCCN)C(=O)N[C@@H](Cc1c[nH]c2ccccc12)C(=O)N[C@@H](CC(=O)O)C(=O)N[C@@H](CCC(=O)O)C(=O)O` (H-KSRWDE-OH): in the assay filed under Homo sapiens, the Ratio stood at 9. This compound showed a pKd on Splicing factor 45 of 4.80.

As to `N=C(N)NCCC[C@H](NC(=O)[C@H]1CCC(=O)NCCCC[C@@H](N)C(=O)N[C@@H](CO)C(=O)N[C@@H](CCCNC(=N)N)C(=O)N[C@@H](Cc2c[nH]c3ccccc23)C(=O)N[C@@H](CC(=O)O)C(=O)N1)C(=O)O`, the pKd on Splicing factor 45 is 6.29.

At Splicing factor 45, `N=C(N)NCCC[C@@H]1NC(=O)[C@H](CO)NC(=O)[C@H](N)CCCCNC(=O)CC[C@H](C(=O)N[C@@H](Cc2cnc[nH]2)C(=O)O)NC(=O)[C@H](CC(=O)O)NC(=O)[C@H](Cc2c[nH]c3ccccc23)NC1=O` showed a pKd of 6.02.

The compound `N=C(N)NCCC[C@@H]1NC(=O)[C@H](CO)NC(=O)[C@H](N)CCCCNC(=O)CC[C@H](C(=O)N[C@@H](Cc2ccc(O)cc2)C(=O)O)NC(=O)[C@H](CC(=O)O)NC(=O)[C@H](Cc2c[nH]c3ccccc23)NC1=O` had a pKd on Splicing factor 45 of 5.73.

The record behind these values is ChEMBL document CHEMBL4673204, “Rational Design of Cyclic Peptide Inhibitors of U2AF Homology Motif (UHM) Domains To Modulate Pre-mRNA Splicing” (J Med Chem, 2016).
